pEC50, pIC50: −log10 of the molar value.
What was measured:
Type in all cases: cell-based
[1] = target: T1, C-X-C chemokine receptor type 4 (Homo sapiens, UniProt P61073); assay: Agonist activity at CXCR4 in human REH cells assessed as induction of chemotaxis incubated for 3 hrs by transwell migration assay
Outline: (§1)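 REH acute lymphoblastic B-cell leukaemia cells washed in RPMI; 100 000 cells in RPMI + 0.2% BSA seeded on top of 5 μm pore polycarbonate transwell, peptide dilutions in same medium in bottom chamber; 3 h, 37 °C, 5% CO2. Migrated cells in lower chamber counted by automated counter, expressed as % of seeded cells; peak = concentration giving maximal migration. Three experiments in triplicate.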

[2] = target: T1, C-X-C chemokine receptor type 4; assay: Displacement of [125I]-CXCL12 from HA-tagged human recombinant CXCR4 expressed in HEK293 cells incubated for 1 hr by gamma-radiation counting analysis
[3] = target: T1, C-X-C chemokine receptor type 4; assay: Agonist activity at HA-tagged human CXCR4 receptor expressed in HEK293 cells co-transfected with Galphai1-91-RlucII, Gbeta1, and GFP10-G-gamma1 incubated for 7 mins by Galpha1 protein activation-based BRET assay
Outline: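 HEK293 cells (3 × 10^6 per 100 mm dish) co-transfected via polyethylenimine with HA-hCXCR4 plus Gαi1-91-RlucII, Gβ1, GFP10-Gγ1; replated at 24 h, 100 000 cells/well. At 48 h, washed in HBSS/0.1% BSA, exposed to ligand 10−12 to 10−5 M for 7 min, then coelenterazine-400A 5 μM final; BRET2 515/400 nm ratio. EC50 (Gαi dissociation) and Emax from three experiments in triplicate.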

[4] = target: T1, C-X-C chemokine receptor type 4; assay: Agonist activity at CXCR4 in human REH cells assessed as optimal concentration causing maximum induction of chemotaxis incubated for 3 hrs by transwell migration assay; outline: as §1

T1 sequence (P61073 whole entry): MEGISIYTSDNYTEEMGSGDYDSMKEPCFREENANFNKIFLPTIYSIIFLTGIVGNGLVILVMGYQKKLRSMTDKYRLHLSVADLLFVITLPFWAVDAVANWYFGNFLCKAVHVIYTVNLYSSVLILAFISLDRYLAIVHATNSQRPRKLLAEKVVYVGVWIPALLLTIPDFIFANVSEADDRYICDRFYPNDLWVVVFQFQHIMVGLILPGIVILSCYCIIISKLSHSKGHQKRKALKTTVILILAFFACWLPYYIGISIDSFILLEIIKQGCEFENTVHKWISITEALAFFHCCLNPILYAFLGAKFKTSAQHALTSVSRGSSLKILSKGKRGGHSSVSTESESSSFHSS

CC(C)C[C@H](NC(=O)[C@H](CO)NC(=O)[C@H](Cc1ccc(C(=O)c2ccccc2)cc1)NC(=O)[C@@H]1CCCN1C(=O)[C@@H](N)CCCCN)C(=O)N[C@@H](CO)C(=O)N[C@@H](Cc1ccc(O)cc1)C(=O)NCCOCCOCCOCCC(=O)NCCCC[C@H](NC(=O)[C@@H]1CSSC[C@H](NC(=O)[C@H](Cc2ccc3ccccc3c2)NC(=O)[C@H](CCCNC(=N)N)NC(=O)[C@@H](N)CCCNC(=N)N)C(=O)N[C@@H](Cc2ccc(O)cc2)C(=O)N[C@@H](CCCNC(=N)N)C(=O)N[C@@H](CCCCN)C(=O)N[C@H](CCCCN)C(=O)N2CCC[C@H]2C(=O)N[C@@H](Cc2ccc(O)cc2)C(=O)N[C@@H](CCCNC(=N)N)C(=O)N[C@@H](CCCNC(=N)N)C(=O)N1)C(=O)O
%max [1]: 40% | pIC50 [2]: 6.95 | pEC50 [3]: 6.68 | Emax [3]: 75% | Activity [4]: 100 nM

CC(C)C[C@H](NC(=O)[C@H](CO)NC(=O)[C@@H](NC(=O)[C@@H]1CCCN1C(=O)[C@@H](N)CCCCN)C(C)C)C(=O)N[C@@H](CO)C(=O)N[C@@H](Cc1ccc(I)cc1)C(=O)N[C@@H](CCCNC(=N)N)C(=O)N[C@@H](CO)C(=O)N[C@@H](C)C(=O)NCCCC[C@H](NC(=O)[C@@H]1CSSC[C@H](NC(=O)[C@H](Cc2ccc3ccccc3c2)NC(=O)[C@H](CCCNC(=N)N)NC(=O)[C@@H](N)CCCNC(=N)N)C(=O)N[C@@H](Cc2ccc(O)cc2)C(=O)N[C@@H](CCCNC(=N)N)C(=O)N[C@@H](CCCCN)C(=O)N[C@H](CCCCN)C(=O)N2CCC[C@H]2C(=O)N[C@@H](Cc2ccc(O)cc2)C(=O)N[C@@H](CCCNC(=N)N)C(=O)N[C@@H](CCCNC(=N)N)C(=O)N1)C(=O)O
%max [1]: 51% | pIC50 [2]: 7.14 | pEC50 [3]: 7.03 | Emax [3]: 59% | Activity [4]: 100 nM

CC(C)C[C@H](NC(=O)[C@H](CO)NC(=O)[C@@H](NC(=O)[C@@H]1CCCN1C(=O)[C@@H](N)CCCCN)C(C)(C)C)C(=O)N[C@@H](CO)C(=O)N[C@@H](Cc1ccc(O)cc1)C(=O)N[C@@H](CCCNC(=N)N)C(=O)N[C@@H](CO)C(=O)N[C@@H](C)C(=O)NCCCC[C@H](NC(=O)[C@@H]1CSSC[C@H](NC(=O)[C@H](Cc2ccc3ccccc3c2)NC(=O)[C@H](CCCNC(=N)N)NC(=O)[C@@H](N)CCCNC(=N)N)C(=O)N[C@@H](Cc2ccc(O)cc2)C(=O)N[C@@H](CCCNC(=N)N)C(=O)N[C@@H](CCCCN)C(=O)N[C@H](CCCCN)C(=O)N2CCC[C@H]2C(=O)N[C@@H](Cc2ccc(O)cc2)C(=O)N[C@@H](CCCNC(=N)N)C(=O)N[C@@H](CCCNC(=N)N)C(=O)N1)C(=O)O
%max [1]: 21% | pIC50 [2]: 7.08 | pEC50 [3]: 7.82 | Emax [3]: 36% | Activity [4]: 100 nM

CC(C)C[C@H](NC(=O)[C@H](CO)NC(=O)[C@@H](NC(=O)[C@@H]1CCCN1C(=O)[C@@H](N)CCCCN)C(C)C)C(=O)N[C@@H](CO)C(=O)N[C@@H](Cc1ccc(OCc2ccccc2)cc1)C(=O)N[C@@H](CCCNC(=N)N)C(=O)N[C@@H](CO)C(=O)N[C@@H](C)C(=O)NCCCC[C@H](NC(=O)[C@@H]1CSSC[C@H](NC(=O)[C@H](Cc2ccc3ccccc3c2)NC(=O)[C@H](CCCNC(=N)N)NC(=O)[C@@H](N)CCCNC(=N)N)C(=O)N[C@@H](Cc2ccc(O)cc2)C(=O)N[C@@H](CCCNC(=N)N)C(=O)N[C@@H](CCCCN)C(=O)N[C@H](CCCCN)C(=O)N2CCC[C@H]2C(=O)N[C@@H](Cc2ccc(O)cc2)C(=O)N[C@@H](CCCNC(=N)N)C(=O)N[C@@H](CCCNC(=N)N)C(=O)N1)C(=O)O
%max [1]: 76% | pIC50 [2]: 6.99 | pEC50 [3]: 6.86 | Emax [3]: 79% | Activity [4]: 100 nM

— ChEMBL document CHEMBL3860039, “Structure-Activity Relationship and Signaling of New Chimeric CXCR4 Agonists” (J Med Chem, 2016)
